Test results from publication PMC3229844 (Chemmedchem, 2011).
Where two headings read alike, the source gives them in different places. Square brackets hold non-standard residues; d marks the D form. Side chains are listed from the residue outwards. Peptide text beside a SMILES is read from it. * marks the point of attachment. DOTA = O=C(O)CN1CCN(CC(=O)O)CCN(CC(=O)*)CCN(CC(=O)O)CC1; 2Nal = N[C@@H](Cc1ccc2ccccc2c1)C(=O)O; dNMeOrn = CN[C@H](CCCN)C(=O)O; 4Amb = NCc1ccc(C(=O)O)cc1

How the values were obtained:
[1] = target: T1, CXCR4 (Homo sapiens, UniProt P61073); format: binding; conditions: Table 1; mean±SD of three experiments except values greater than 100 nM
[2] = tested on: OH-1 human small-cell lung cancer xenografts; test: PET imaging of CXCR4 expression in tumor-bearing nude mice; format: in vivo
[3] = Biodistribution of [68Ga]2 c in OH1 tumor-bearing nude mice; format: in vivo; conditions: nude, mouse, tumor / muscle, total radioactivity, Tumor/Muscle ratio, Blockade, 1 h p.i. (n=4), in the presence of 50 μg cyclo-(D-Tyr 1-Arg 2-Arg 3-Nal 4-Gly 5), OH1 mice
In short: (§1)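 Tracer: 68Ga-labeled test compound, given alone or co-injected with 50 μg competitor, in nude mice bearing OH-1 human small-cell lung cancer xenografts. Animals were sampled at 60 and 120 min post-injection. Organ and tumour activity was expressed as %ID g−1, and tumour/muscle ratios were derived.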

[4] = tested on: OH-1 human small-cell lung cancer xenografts; test: as above; format: in vivo
In short: as §1

[5] = target: T1, CXCR4; conditions: value taken from the literature; cited from earlier work
[6] = 1 h p.i. (n=4), in the presence of 50 μg cyclo-(D-Tyr 1-Arg 2-Arg 3-Nal 4-Gly 5), OH1 mice

T1 sequence (P61073 whole entry): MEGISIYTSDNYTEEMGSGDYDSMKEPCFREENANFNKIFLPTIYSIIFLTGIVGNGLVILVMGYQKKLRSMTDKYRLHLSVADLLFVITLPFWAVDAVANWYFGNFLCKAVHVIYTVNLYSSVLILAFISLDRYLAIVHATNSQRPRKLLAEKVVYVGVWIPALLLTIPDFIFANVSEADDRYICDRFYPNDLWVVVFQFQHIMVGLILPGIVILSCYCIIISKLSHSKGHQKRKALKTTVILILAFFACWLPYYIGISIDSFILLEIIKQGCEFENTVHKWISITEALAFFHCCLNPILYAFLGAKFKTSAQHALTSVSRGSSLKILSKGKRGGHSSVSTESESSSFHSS

With `CN1C(=O)[C@@H](Cc2ccc(O)cc2)NC(=O)CNC(=O)[C@H](Cc2ccc3ccccc3c2)NC(=O)[C@H](CCCNC(=N)N)NC(=O)[C@H]1CCCNC(=O)c1ccc(CNC(=O)CN2CCN(CC(=O)O)CCN(CC(=O)O)CCN(CC(=O)O)CC2)cc1` [2 b] (cyclo([dY][dNMeOrn]([4Amb-DOTA])R[2Nal]G)) the IC50 [1] was 44 ± 4 nM.

For `CN1C(=O)[C@@H](Cc2ccc(O)cc2)NC(=O)CNC(=O)[C@H](Cc2ccc3ccccc3c2)NC(=O)[C@H](CCCNC(=N)N)NC(=O)[C@H]1CCCNC(=O)c1ccc(CNC(=O)CN2CCN(CC(=O)O)CCN(CC(=O)O)CCN(CC(=O)O)CC2)cc1` [[^68Ga]2 c, metal not drawn] (cyclo([dY][dNMeOrn]([4Amb-DOTA])R[2Nal]G)), the “tumor uptake on co-injection of competitor” value ([2]; co-injection of 50 μg AMD3100 per mouse (data not shown)) was “significantly reduced”, the “tumor uptake on co-injection of competitor” value ([2]; co-injection of 50 μg cyclo-(-D-Tyr 1-Arg 2-Arg 3-Nal 4-Gly 5) per mouse) was “significantly reduced” and the “accumulation in CXCR4-expressing tumors” value ([2]; nude mice bearing OH-1 human small-cell lung cancer xenografts) was “accumulated in high levels”. For the same compound, the tissue to tissue ratio at 1 h [3] was 3.45 ± 1.45, the “Blockade, Adrenal glands” value [4, 6] was 0.87±0.32 %ID g^−1 and the “Blockade, Blood” value [4, 6] was 2.50±0.64 %ID g^−1. For the same compound, the “Blockade, Heart” value [4, 6] was 1.38±0.52 %ID g^−1, the “Blockade, Intestine” value [4, 6] was 1.00±0.32 %ID g^−1 and the “Blockade, Kidney” value [4, 6] was 7.19±1.83 %ID g^−1. The “Blockade, Liver” value [4, 6] was 2.27±0.59 %ID g^−1, the “Blockade, Lung” value [4, 6] was 3.25±1.06 %ID g^−1 and the “Blockade, Muscle” value [4, 6] was 0.58±0.21 %ID g^−1. The “Blockade, Pancreas” value [4, 6] was 0.75±0.19 %ID g^−1, the “Blockade, Spleen” value [4, 6] was 1.03±0.40 %ID g^−1 and the “Blockade, Stomach” value [4, 6] was 1.40±0.30 %ID g^−1. The “Blockade, Tumor” value [4, 6] was 1.88±0.30 %ID g^−1, the “Biodistribution, Adrenal glands” value ([4]; 1 h p.i. (n=8), OH1 mice) was 0.83±0.55 %ID g^−1 and the “Biodistribution, Blood” value ([4]; 1 h p.i. (n=8), OH1 mice) was 1.08±0.27 %ID g^−1. For the same compound, the “Biodistribution, Heart” value ([4]; 1 h p.i. (n=8), OH1 mice) was 0.60±0.16 %ID g^−1, the “Biodistribution, Intestine” value ([4]; 1 h p.i. (n=8), OH1 mice) was 0.45±0.11 %ID g^−1 and the “Biodistribution, Kidney” value ([4]; 1 h p.i. (n=8), OH1 mice) was 3.06±0.63 %ID g^−1. The “Biodistribution, Liver” value ([4]; 1 h p.i. (n=8), OH1 mice) was 1.85±0.24 %ID g^−1, the “Biodistribution, Lung” value ([4]; 1 h p.i. (n=8), OH1 mice) was 1.41±0.26 %ID g^−1 and the “Biodistribution, Muscle” value ([4]; 1 h p.i. (n=8), OH1 mice) was 0.38±0.09 %ID g^−1. For the same compound, the “Biodistribution, Pancreas” value ([4]; 1 h p.i. (n=8), OH1 mice) was 0.30±0.07 %ID g^−1, the “Biodistribution, Spleen” value ([4]; 1 h p.i. (n=8), OH1 mice) was 0.69±0.09 %ID g^−1 and the “Biodistribution, Stomach” value ([4]; 1 h p.i. (n=8), OH1 mice) was 0.72±0.26 %ID g^−1. The “Biodistribution, Tumor” value ([4]; 1 h p.i. (n=8), OH1 mice) was 6.16±1.16 %ID g^−1, the “tumor to organ ratios” value ([4]; 1 h post-injection) was “High tumor to organ ratios” and the “Biodistribution, Adrenal glands” value ([4]; 2 h p.i. (n=3), OH1 mice) was 0.50±0.15 %ID g^−1. The “Biodistribution, Blood” value ([4]; 2 h p.i. (n=3), OH1 mice) was 0.58±0.14 %ID g^−1, the “Biodistribution, Heart” value ([4]; 2 h p.i. (n=3), OH1 mice) was 0.29±0.10 %ID g^−1 and the “Biodistribution, Intestine” value ([4]; 2 h p.i. (n=3), OH1 mice) was 0.36±0.04 %ID g^−1. The “Biodistribution, Kidney” value ([4]; 2 h p.i. (n=3), OH1 mice) was 2.07±0.46 %ID g^−1, the “Biodistribution, Liver” value ([4]; 2 h p.i. (n=3), OH1 mice) was 1.48±0.31 %ID g^−1 and the “Biodistribution, Lung” value ([4]; 2 h p.i. (n=3), OH1 mice) was 2.85±2.69 %ID g^−1. The “Biodistribution, Muscle” value ([4]; 2 h p.i. (n=3), OH1 mice) was 0.28±0.17 %ID g^−1, the “Biodistribution, Pancreas” value ([4]; 2 h p.i. (n=3), OH1 mice) was 0.21±0.02 %ID g^−1 and the “Biodistribution, Spleen” value ([4]; 2 h p.i. (n=3), OH1 mice) was 0.65±0.25 %ID g^−1. The “Biodistribution, Stomach” value ([4]; 2 h p.i. (n=3), OH1 mice) was 0.46±0.12 %ID g^−1 and the “Biodistribution, Tumor” value ([4]; 2 h p.i. (n=3), OH1 mice) was 4.63±1.54 %ID g^−1.

For “cyclo-(-D-Tyr 1-Arg 2-Arg 3-Nal 4-Gly 5) [1 a]”, the IC50 [5] is given as 4.3 ± 1.2 nM.
